Bioassay records deposited in PubChem by several laboratories.
Only some compounds are listed: those with a hit (about 5.4% of all), similar ones and a draw of the others.
Mdm2-MdmX inh – human Mdm2/MdmX binding inhibition | O15151+Q00987 | SaOS-2 split-luciferase Mdm2/MdmX complementation, luminescence | inhibition, % at 8 µM | actives 3% (n = 330,000);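 active means inhibition of at least 50% at 8 µM in the primary screen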
Target sequence (O15151 whole entry, looked up): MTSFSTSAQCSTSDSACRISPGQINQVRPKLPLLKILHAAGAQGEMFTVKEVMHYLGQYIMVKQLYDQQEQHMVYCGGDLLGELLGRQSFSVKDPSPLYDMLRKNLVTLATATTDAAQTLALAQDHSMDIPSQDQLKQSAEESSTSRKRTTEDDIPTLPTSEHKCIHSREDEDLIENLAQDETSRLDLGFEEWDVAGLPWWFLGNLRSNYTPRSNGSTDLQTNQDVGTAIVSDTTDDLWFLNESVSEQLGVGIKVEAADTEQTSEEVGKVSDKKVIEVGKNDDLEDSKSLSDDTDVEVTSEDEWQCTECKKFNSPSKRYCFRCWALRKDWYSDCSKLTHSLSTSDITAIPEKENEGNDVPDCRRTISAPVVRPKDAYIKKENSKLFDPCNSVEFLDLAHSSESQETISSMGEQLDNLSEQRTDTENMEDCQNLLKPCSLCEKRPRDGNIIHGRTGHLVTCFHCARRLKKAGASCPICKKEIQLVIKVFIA
Target sequence (Q00987 whole entry, looked up): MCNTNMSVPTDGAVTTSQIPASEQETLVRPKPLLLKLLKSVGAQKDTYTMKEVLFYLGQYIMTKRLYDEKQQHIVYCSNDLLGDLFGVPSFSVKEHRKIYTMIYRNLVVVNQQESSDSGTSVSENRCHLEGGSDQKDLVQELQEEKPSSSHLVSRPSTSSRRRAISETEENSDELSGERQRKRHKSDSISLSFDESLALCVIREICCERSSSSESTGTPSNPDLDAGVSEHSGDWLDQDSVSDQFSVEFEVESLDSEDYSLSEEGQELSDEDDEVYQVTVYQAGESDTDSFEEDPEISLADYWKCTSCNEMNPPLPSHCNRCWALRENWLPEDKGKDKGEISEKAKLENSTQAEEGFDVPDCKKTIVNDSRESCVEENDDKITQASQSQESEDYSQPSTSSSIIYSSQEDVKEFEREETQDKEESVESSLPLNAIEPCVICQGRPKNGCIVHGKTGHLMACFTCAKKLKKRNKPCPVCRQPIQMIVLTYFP
aSyn 5UTR inh – MLPCN primary screen, SNCA 5' untranslated region; inhibition, % (tested at 7.5 µM); actives 0.82% (n = 300,000); alpha-synuclein 5'UTR reporter, inhibitor activity; in the data active means inhibition above about 60%; inconclusive means no clear call, values can overlap the other calls;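 further: H4 neuroglioblastoma cells stably carrying SNCA 5'UTR luciferase fusion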
T cruzi repl – T. cruzi replication inhibition. actives 1.4% (n = 300,000). inhibition, % (concentration not given with the values). T. cruzi beta-gal in NIH3T3, luminescence, 90 h;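 active means mean inhibition across valid replicates above about 55%, limit read from the data; inconclusive means mean below that limit but half or more replicates reach it; inactive means mean below it, under half of replicates reach it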;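 further: signal also drops with host cell toxicity which is not excluded here; higher percent means less beta-gal luminescence so fewer parasites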
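Read-out: Parasite load inhibition, % | Test system: Mouse NIH/3T3 fibroblasts infected with β-gal-expressing T. cruzi Tulahuen C4 | Amount: 5,000 cells/well | Medium: DMEM, 2% fetal bovine serum | Signal: GalScreen β-gal luminescence, detergent lysis, 60 min | Timing: 3 h attach, ≥90 h co-culture | Also added: Tulahuen C4 trypomastigotes, 5000/well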
SKKanGAS inh – inhibitors of SKKanGAS S. pyogenes growth in kanamycin (SK-promoter or general growth effect); inhibition, % at 7.5 µM; actives 1.3% (n = 300,000); BacTiter-Glo, 6 h;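 active means mean replicate score, as percent of positive control median, at least 50; inconclusive means mean below 50 but one replicate at or above 50; inactive means mean and every replicate below 50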;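 further: strain carries kanamycin resistance gene driven by streptokinase promoter and grows in 40 µg/ml kanamycin; loss of luminescence reflects streptokinase promoter inhibition or plain growth inhibition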
CSC inhib – cancer stem cell inhibition; cancer stem cell-like cells viability, luminescence; inhibition, % at 7.5 µM; actives 1.1% (n = 300,000); AID 2717; in the data active means inhibition above about 75%; inconclusive means no clear call, values can overlap the other calls; tested in HMLE shEcad cells
Mdm2-MdmX conf – confirmation of human Mdm2/MdmX interaction inhibitors. shares compounds with Mdm2-MdmX inh. Mdm2-MdmX binding, luminescent assay. inhibition, % at 8 µM. actives 55% (n = 10,000). AID 489028; in the data active means inhibition above about 40%
Full FLuc ctr – full-length luciferase inhibition in Mdm2/MdmX counter-screen; shares compounds with Mdm2-MdmX inh; SaOS-2 full-length luciferase counterscreen, luminescence; inhibition, % at 8 µM; actives 77% (n = 6,200);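 active means mean inhibition at 8 µM reaching about 37%, which flags the compound as non-specific, limit read from the data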;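 further: p53-null SaOS-2 cells with luciferase driven by a doxycycline-inducible promoter; compound on cells about two nights before reading with doxycycline added after day one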
Large screens that a line does not name were inactive (follow-up assays come after a bar, where shown).

COc1cccc(-c2cc(C(=O)NCC3CCCO3)c3cc(Br)cc(C)c3n2)c1 (stereo unspecified)	SKKanGAS inh inconclusive
Cc1c(C(=O)N2CCN(Cc3ccc4c(c3)OCO4)CC2)sc2ncnc(N3CCN(c4ccccc4F)CC3)c12	Mdm2-MdmX inh 63.0, T cruzi repl 64.0 | Mdm2-MdmX conf inactive
C/C(=N\NC(=O)c1cccc(N/N=C(\C)c2ccc([N+](=O)[O-])cc2)c1)c1ccc([N+](=O)[O-])cc1	Mdm2-MdmX inh 68.8 | Mdm2-MdmX conf inactive
Cc1nc(NC(=O)CSC2=NCCS2)sc1C(=O)N(C)C	none
Cn1c(=O)[nH]c(=O)c2c1nc(CN1CCN(c3cccc(Cl)c3)CC1)n2Cc1ccccc1Cl	Mdm2-MdmX inh 72.7 | Mdm2-MdmX conf 51.1 | Full FLuc ctr 58.6
CCOC(=O)c1sc(NC(=O)CN(CC(C)C)CC(C)C)c(C(=O)OCC)c1C	Mdm2-MdmX inh 61 | Mdm2-MdmX conf inactive
CCCCCCSc1ccc([C@@H]2[C@H]3C(=O)N(C)C(=O)[C@H]3[C@]3(C(=O)OC)CCCCN23)cc1OC	none (no result: aSyn 5UTR inh, T cruzi repl, SKKanGAS inh)
CN(CC(=O)Nc1cccc(F)c1)C(=O)c1ccc(COc2ccccc2)cc1	none
CN(C)CCNC(=O)C(c1ccccc1)c1ccccc1	none
CSc1nc(N)nc(SCCS(=O)(=O)c2ccc(Cl)cc2)c1C#N	Mdm2-MdmX inh 57 | Mdm2-MdmX conf inactive
CC(C)C(=O)NC(c1ccco1)c1ccc2cccnc2c1O (stereo unspecified)	Mdm2-MdmX inh 82, aSyn 5UTR inh 63, SKKanGAS inh 87 | Mdm2-MdmX conf 64 | Full FLuc ctr inactive
CC1=C(/C=C/C(C)=C/C=C/C(C)=C/C(=O)Nc2ccc(O)cc2)C(C)(C)CCC1	Mdm2-MdmX inh 87, CSC inhib 104 (no result: aSyn 5UTR inh, T cruzi repl, SKKanGAS inh) | Mdm2-MdmX conf inactive
Cc1ccc(C(=O)n2c3ccccc3c3ccccc32)cc1	Mdm2-MdmX inh 51.0, SKKanGAS inh 67.0 | Mdm2-MdmX conf 55.0 | Full FLuc ctr 53.4
Cc1ccccc1NC(=O)CSc1nc2c(c(-c3ccco3)c1C#N)CCCC2	none
O=C1c2ccc(Br)cc2C(=O)N1c1ccc(Cl)cn1	none
Cc1ccc(S(=O)(=O)N2CCCCC2)cc1NC(=O)c1ccccc1Cl	none (no result: aSyn 5UTR inh, T cruzi repl, SKKanGAS inh)
CNC(=O)COc1ccc(S(=O)(=O)N2CCCC2)cc1	none
Cc1cc(S(=O)(=O)N2CCN(c3ccccc3F)CC2)ccc1-n1cnnn1	none (no result: CSC inhib)
Cc1ccc2nc(Cl)c(/C=N/n3c(C)nnc3C)cc2c1	none
COc1ccc(/C=N/NC(=O)c2nc(-c3ccccc3)cc(-c3ccccc3)n2)cc1OC	Mdm2-MdmX inh 72 | Mdm2-MdmX conf 71 | Full FLuc ctr 86
CCN1/C(=C/C=C/c2sc3ccccc3[n+]2CC)Sc2ccccc21	Mdm2-MdmX inh 96, SKKanGAS inh 89, CSC inhib 79 | Mdm2-MdmX conf 85 | Full FLuc ctr inactive
COc1ccccc1NS(=O)(=O)c1cccc(-n2c(O)c(C=Nc3ccccc3C(=O)O)c3ccccc3c2=O)c1	Mdm2-MdmX inh 54 | Mdm2-MdmX conf 59 | Full FLuc ctr 70
Cc1ccc(C2=NCCn3nc4cc(C(F)(F)F)ccc4c32)cc1	none (no result: aSyn 5UTR inh, T cruzi repl, SKKanGAS inh)
COc1ccc(N2CCN(CCNC(=O)c3ccc4c(c3)[nH]c(=S)n3c5ccccc5nc43)CC2)cc1	Mdm2-MdmX inh 87.4, T cruzi repl inconclusive | Mdm2-MdmX conf 76.5 | Full FLuc ctr 55.1
COc1ccc(/C=N/NC(=O)c2cc3c(OC)ccc(OC)c3[nH]2)cc1O	Mdm2-MdmX inh 61.1, aSyn 5UTR inh 68.3 | Mdm2-MdmX conf 47.5 | Full FLuc ctr 90.5
CCN(C(=O)c1cccnc1SC)C12CC3CC(CC(C3)C1)C2	none
CCOc1cc(/C=N/NC(N)=O)cc(Br)c1OCc1ccccc1F	none
Cc1ccc(-n2nc(C)c(NC(=O)CCl)c2C)cc1C	Mdm2-MdmX inh 75.8 | Mdm2-MdmX conf 88.0 | Full FLuc ctr inactive
CC(C)OCCCNC(=O)c1c(N)n(/N=C/c2ccccn2)c2nc3ccccc3nc12	Mdm2-MdmX inh 64.4 | Mdm2-MdmX conf 52.0 | Full FLuc ctr 63.2
O=C(Nc1ccccc1)C1=C[C@@H](c2ccccc2)C[C@@H](OCc2ccc(CO)cc2)O1	none
Cc1cccc(/C(N)=N/OC(=O)c2cccc3ccccc23)c1	Mdm2-MdmX inh 100 | Mdm2-MdmX conf 78 | Full FLuc ctr 108
Cc1ccc(N2C(=O)CC(Sc3nc4ccccc4o3)C2=O)cc1Cl (stereo unspecified)	Mdm2-MdmX inh 89, T cruzi repl 69 | Mdm2-MdmX conf inactive
CCCCc1cc(=O)oc2cc(OCC(=O)N3CCC(C(=O)O)(c4ccccc4)CC3)ccc12	none
Cc1ccc2c(c1)c1c3n2CCN(C(=O)CCl)C3CCC1 (stereo unspecified)	Mdm2-MdmX inh 51 | Mdm2-MdmX conf inactive | Full FLuc ctr 92
COc1ccc(NC(=O)CN(C)C(=O)c2cccc(S(=O)(=O)N3CCCc4ccccc43)c2)cc1	none
O=C1/C(=C/c2ccc(F)cc2)SC(=S)N1CC(=O)N1CCCCC1c1cccnc1 (stereo unspecified)	Mdm2-MdmX inh 74 | Mdm2-MdmX conf inactive
Cc1ccc(/C=C/C(=O)c2ccc([N+](=O)[O-])o2)cc1	Mdm2-MdmX inh 100, SKKanGAS inh 67 | Mdm2-MdmX conf 97 | Full FLuc ctr 58
Cc1ccc(S(=O)(=O)c2ccc([N+](=O)[O-])cn2)cc1	Mdm2-MdmX inh 96, T cruzi repl 67, CSC inhib 100 | Mdm2-MdmX conf 88 | Full FLuc ctr 52
C=CCOc1cccc(C(=O)/C=C2/C(=O)Nc3ccccc32)c1	Mdm2-MdmX inh 85.6 | Mdm2-MdmX conf inactive
O=C(Nc1ccccc1-c1nnn(CC(=O)N2CCOCC2)n1)c1ccccc1F	none
CC(=O)NC1=C(Nc2ccc(N(C)C)cc2)C(=O)c2ccccc2C1=O	Mdm2-MdmX inh 70 | Mdm2-MdmX conf 45 | Full FLuc ctr 115
COc1ccccc1C1=NOC(COc2ccc3c(C)cc(=O)oc3c2)C1 (stereo unspecified)	Mdm2-MdmX inh 58, CSC inhib 79 | Mdm2-MdmX conf 58 | Full FLuc ctr 88
CN1CCN(c2ccc(Nc3ccnc4cc(Cl)ccc34)cc2)CC1	Mdm2-MdmX inh 78, T cruzi repl 60 | Mdm2-MdmX conf inactive | Full FLuc ctr 51
CC1CN(C(=S)Nc2ccccc2C(F)(F)F)CC(C)O1 (stereo unspecified)	none
Cc1cccc(CN2CCCC(C(=O)N3CCCCC3)C2)c1 (stereo unspecified)	none
CC(C)Cc1nc2oc3c(Cl)ncnc3c2c2c1CCC2	Mdm2-MdmX inh 100, CSC inhib 86 | Mdm2-MdmX conf 70 | Full FLuc ctr 51
c1ccc2c(c1)CCc1ccccc1C2=C1CCNCC1	Mdm2-MdmX inh 67 | Mdm2-MdmX conf 49 | Full FLuc ctr 73
COc1cc2c(c(OC)c1OC)-c1ccc(OC)c(=O)cc1C(NC(C)=O)CC2 (stereo unspecified)	Mdm2-MdmX inh 59.9, aSyn 5UTR inh 74.8 | Mdm2-MdmX conf 57.5 | Full FLuc ctr 118.1
